Our source for the Activity, EC50 and fold change (FC) values is ChEMBL document CHEMBL4393735, “Molecular modelling, synthesis, and biological evaluations of a 3,5-disubstituted isoxazole fatty acid analogue as a PPARα-selective agonist” (Bioorg Med Chem, 2019).

SMILES strings stand for the structures. Activity calls are given as the source filed them.

In general, EC50 refers to the concentration at which the effect is half-maximal.

For one data set, the system named is COS-1. In words: Cytotoxicity against African green monkey COS1 cells assessed as reduction in cell viability at 10^-4 M by LDH release assay. In kind it is cell-based. The conditions noted are these: chlorocebus aethiops, cos-1, 100 µM. In outline:
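COS-1 cells were treated across the same concentration series as the GAL4 dose-response runs. Cytotoxicity was measured as LDH released into medium (absorbance 492/750 nm) and by XTT viability assay (absorbance 450/690 nm). Results expressed relative to control.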
In general terms: LDH leaks from cells whose membrane has failed.

The target in data set [1] is T1, Peroxisome proliferator-activated receptor alpha (Homo sapiens) (UniProt Q07869).
T1 sequence (whole entry): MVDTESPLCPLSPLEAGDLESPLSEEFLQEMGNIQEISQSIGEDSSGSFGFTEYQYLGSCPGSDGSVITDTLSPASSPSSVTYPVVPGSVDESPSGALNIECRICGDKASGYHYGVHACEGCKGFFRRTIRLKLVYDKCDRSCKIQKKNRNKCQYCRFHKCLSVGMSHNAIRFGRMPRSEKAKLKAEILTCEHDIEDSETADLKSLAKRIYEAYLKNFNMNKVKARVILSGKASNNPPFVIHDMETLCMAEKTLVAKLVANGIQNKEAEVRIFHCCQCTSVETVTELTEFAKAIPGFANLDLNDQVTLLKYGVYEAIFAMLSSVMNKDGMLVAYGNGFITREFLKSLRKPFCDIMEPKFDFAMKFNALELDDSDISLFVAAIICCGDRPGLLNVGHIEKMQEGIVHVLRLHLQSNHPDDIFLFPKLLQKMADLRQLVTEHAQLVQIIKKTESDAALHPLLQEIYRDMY
In words: Agonist activity at full length human FLAG-tagged GAL4-DBD fused PPARalpha LBD (168 to 468 residues) expressed in COS1 cells transfected with hRXRalpha and hCPT1A-driven reporter assessed as increase in CPT1A mRNA level at 50 uM measured after 18 hrs by dual luciferase reporter gene assay. It counts as cell-based. In outline:
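COS-1 cells were transfected with full-length human PPARα (or PPARγ) plus RXRα expression plasmids, with a wild-type or PPRE-mutated CPT1A-intronic (or PLIN1) luciferase reporter and pRL-CMV. Cells were treated with 50 μM in 0.1% DMSO (final) for 18 h. Dual-luciferase read-out normalized to DMSO control. Three biological replicates in quadruplicate, mean ± SEM.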
A general note: A reporter such as luciferase makes a cellular process visible.

The target in data set [2] is T2, Peroxisome proliferator-activated receptor alpha (Mus musculus) (UniProt P23204).
T2 sequence (whole entry): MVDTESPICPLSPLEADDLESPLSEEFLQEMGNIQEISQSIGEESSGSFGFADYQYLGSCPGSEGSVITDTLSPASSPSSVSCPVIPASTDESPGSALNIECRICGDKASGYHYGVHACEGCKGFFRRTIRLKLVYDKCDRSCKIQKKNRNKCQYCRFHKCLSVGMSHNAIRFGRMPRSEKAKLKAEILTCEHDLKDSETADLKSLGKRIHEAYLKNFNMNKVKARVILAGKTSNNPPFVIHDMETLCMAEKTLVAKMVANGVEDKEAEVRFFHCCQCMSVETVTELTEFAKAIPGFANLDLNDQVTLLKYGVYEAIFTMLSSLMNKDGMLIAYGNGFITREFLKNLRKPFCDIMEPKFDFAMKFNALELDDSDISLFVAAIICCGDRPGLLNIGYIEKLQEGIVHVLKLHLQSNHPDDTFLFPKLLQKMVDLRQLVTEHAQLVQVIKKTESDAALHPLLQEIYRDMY
The data set is described as follows: Agonist activity at PPARalpha in C57BL/6N mouse primary hepatocytes assessed as SCD1 mRNA expression at 50 uM measured after 18 hrs by qRT-PCR analysis. It counts as cell-based. The procedure, abridged:
(§1)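 Treatment for 18 h at 50 μM (or 1 μM for the 1 μM agents), DMSO vehicle. Harvested for qPCR. mRNA normalized to TBP by the comparative threshold method, expressed relative to DMSO control. Two biological replicates run in duplicate, mean ± SEM. Primary hepatocytes came from male C57BL/6N mice aged 7–8 weeks, isolated by portal-vein perfusion and digestion, seeded on collagen I and used on day 2. HuH-7 cells were kept in DMEM with 10% FBS and ITS.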
(In general: Quantitative PCR measures a nucleic acid by following its amplification.)

Data set [3] addresses T3, Peroxisome proliferator-activated receptor gamma (Homo sapiens, UniProt P37231).
T3 sequence (P37231 whole entry): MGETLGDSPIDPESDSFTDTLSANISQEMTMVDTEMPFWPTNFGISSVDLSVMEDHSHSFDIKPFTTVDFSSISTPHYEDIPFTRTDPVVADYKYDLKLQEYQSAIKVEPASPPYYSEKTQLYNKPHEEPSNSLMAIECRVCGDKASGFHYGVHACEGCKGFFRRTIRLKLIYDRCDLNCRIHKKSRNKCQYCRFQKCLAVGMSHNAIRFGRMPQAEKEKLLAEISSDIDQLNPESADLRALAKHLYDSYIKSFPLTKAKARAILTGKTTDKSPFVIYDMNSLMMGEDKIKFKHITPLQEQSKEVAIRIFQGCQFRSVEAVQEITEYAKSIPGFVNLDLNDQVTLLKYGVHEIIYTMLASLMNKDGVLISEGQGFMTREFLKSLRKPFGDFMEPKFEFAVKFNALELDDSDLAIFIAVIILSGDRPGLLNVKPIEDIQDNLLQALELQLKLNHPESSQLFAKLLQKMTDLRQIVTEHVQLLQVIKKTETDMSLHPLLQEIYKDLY
In words: Agonist activity at full length human FLAG-tagged GAL4-DBD fused PPARgamma LBD (205 to 505 residues) expressed in COS1 cells measured after 18 hrs by dual luciferase reporter gene assay. In kind it is cell-based. The procedure, abridged:
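Dose-response in COS-1 cells transfected with GAL4-DBD–human PPARα or PPARγ LBD, a 5×UAS-SV40 firefly reporter and pRL-CMV. Cells were treated with increasing concentrations in 0.1% DMSO (final) 6 h post-transfection, then for 18 h. Firefly/Renilla ratio, normalized to GAL4-only activity. EC50 was taken from a sigmoidal dose-response fit. At least three independent transfections in quadruplicate.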

Data set [4] addresses T2, Peroxisome proliferator-activated receptor alpha (Mus musculus). In words: Agonist activity at PPARalpha in C57BL/6N mouse primary hepatocytes assessed as activation of Cpt1a mRNA expression at 50 uM measured after 18 hrs by qRT-PCR analysis. It counts as cell-based. In outline: as §1
Another data set relates to SGBS. In words: Upregulation of CEBPA gene expression in human preadipocyte derived from Simpson-Golabi-Behmel syndrome (SGBS) patient at 25 uM measured for 12 days by qRT-PCR analysis. It counts as functional, cell-based. The procedure, abridged: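 SGBS cells were differentiated with serum-free induction medium containing 25 μM test agent, 2 μM rosiglitazone or 0.1% DMSO from day 0. IBMX and dexamethasone were removed on day 4 and medium was renewed on day 8. RNA was taken on days 0, 4, 8 and 12 for qPCR, normalized to TBP and to day 0. At least three biological replicates in duplicate, two-way ANOVA with Bonferroni.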

In data set [5] the target is T1, Peroxisome proliferator-activated receptor alpha (Homo sapiens). In words: Agonist activity at full length human FLAG-tagged GAL4-DBD fused PPARalpha LBD (168 to 468 residues) expressed in COS1 cells at 25 to 50 uM measured after 18 hrs by dual luciferase reporter gene assay relative to pirinixic acid. It counts as cell-based. In outline: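 COS-1 cells were transfected with GAL4-DBD–PPARα-LBD, a 5×UAS luciferase reporter and a Renilla control. After 6 h, cells were treated with 0, 25 or 50 μM test compound or pirinixic acid in 0.1% DMSO (final) for 18 h. Dual-luciferase read-out, firefly/Renilla ratio, normalized to DMSO control and GAL4.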

`CCCCCCCc1cc(CCCCCC(=O)O)no1`: the Activity entry with COS-1 is reported as “Toxic”. Also, the result (in data set [1]; in data set [2]; in data set [4]; with SGBS) was Active. In data set [3], this compound showed a concentration giving a half-maximal response (EC50) of 2000 µM. The compound also yielded a fold change (FC) in data set [5] of 2.5.
